According to ChEMBL document CHEMBL3616433, “Synthesis and anti-cancer potential of the positional isomers of NOSH-aspirin (NBS-1120) a dual nitric oxide and hydrogen sulfide releasing hybrid” (Bioorg Med Chem Lett, 2015):
The source made the active and inactive calls. The rule behind the calls is not given here.

Experiments:
[1] = system: HT-29; experiment: Cytotoxicity against human HT-29 cells assessed as growth inhibition after 24 hrs by MTT assay; format: functional, cell-based; conditions: HT-29, 24 h
How it was run: (§1)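 Cells grown in RPMI 1640 with 10% FBS, penicillin/streptomycin, at 37°C and 5% CO2. Compounds came from 100 mM DMSO stocks, with final DMSO 1% in all media. Growth was read by colorimetric MTT kit after 24 h. IC50 came from dose-response curves. Mean ± SEM of three to five experiments, each in triplicate.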

[2] = system: HCT-15; experiment: Cytotoxicity against human HCT15 cells assessed as growth inhibition after 24 hrs by MTT assay; format: functional, cell-based; conditions: HCT-15, 24 h; how it was run: as §1
[3] = system: HT-29; experiment: Cytotoxicity against human HT-29 cells assessed as reduction in PCNA expression at 50 to 500 nM after 24 hrs by ELISA relative to vehicle treated control; format: functional, cell-based
How it was run: (§2)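 HT-29 cells (1×10^6 cells/mL) exposed to a range of concentrations for 24 h. PCNA antigen was quantified by ELISA kit per the manufacturer's protocol and expressed as % of vehicle-treated cells. Mean ± SEM of 3 experiments run in duplicate; ANOVA with Tukey's test.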

[4] = system: HT-29; experiment: Induction of apoptosis in human HT-29 cells assessed as early apoptotic cells at 50 to 500 nM after 24 hrs using annexin-V staining by flow cytometry relative to control; format: functional, cell-based
How it was run: (§3)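 HT-29 cells (0.5×10^6 cells/mL) treated 24 h, washed, and resuspended in Annexin binding buffer (HEPES pH 7.4, NaCl, CaCl2). They were stained with Annexin V-FITC (final 0.5 µg/mL) and propidium iodide (final 20 µg/mL) for 5–15 min at room temperature in the dark, then analysed by flow cytometry for early apoptotic cells. Mean ± SEM of 3 experiments in duplicate.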

[5] = system: HT-29; experiment: Induction of ROS generation in human HT-29 cells assessed as increase in intracellular peroxide level at 250 nM after 1 hr using DCFDA staining by flow cytometry relative to control; format: functional
How it was run: (§4)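 Plate HT-29 cells at 0.3×10^6/well for 24 h, then treat 1 h. Trypsinize, wash in PBS, and incubate with DCFDA (10 µM) 30 min at 37°C in the dark. Read fluorescence by flow cytometry as fold over basal. Mean ± SEM of three independent experiments.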

[6] = system: HT-29; experiment: Induction of ROS generation in human HT-29 cells assessed as increase in intracellular superoxide anion level at 250 nM after 1 hr using DHE staining by flow cytometry relative to control; format: functional
How it was run: (§5)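 HT-29 cells (0.3×10^6/well) plated for 24 h, then treated 1 h. They were trypsinized, PBS-washed, and loaded with dihydroethidium (5 µM) for 30 min at 37°C in the dark. Superoxide fluorescence was measured by flow cytometry relative to basal. Mean ± SEM of three independent experiments.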

[7] = system: HT-29; experiment: Cell cycle arrest in human HT-29 cells assessed as accumulation at G0/G1 phase at 1 to 2 times IC50 after 24 hrs using propidium iodide by flow cytometry; format: functional, cell-based
How it was run: (§6)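 HT-29 cells (0.5×10^6) treated 24 h, then trypsinized, fixed in 70% ethanol (10 min, −20°C), held in PBS/1% FBS/0.5% NP-40 on ice 5 min, and stained with propidium iodide 40 µg/mL plus RNase IIA 200 µg/mL. Flow cytometry within 30 min, >10,000 events per subset. Phase percentages were taken from DNA-content histograms. Representative of two experiments agreeing within 10%.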

[8] = system: HT-29; experiment: Cell cycle arrest in human HT-29 cells assessed as accumulation at S phase at 1 to 2 times IC50 after 24 hrs using propidium iodide by flow cytometry; format: functional, cell-based; how it was run: as §6
[9] = system: HT-29; experiment: Cell cycle arrest in human HT-29 cells assessed as accumulation at G0/G1 phase at 1 to 2 times IC50 after 24 hrs using propidium iodide by flow cytometry
[10] = system: HT-29; experiment: Cytotoxicity against human HT-29 cells assessed as reduction in PCNA expression at 100 to 1000 nM after 24 hrs by ELISA relative to vehicle treated control; format: functional, cell-based; how it was run: as §2
[11] = system: HT-29; experiment: Induction of apoptosis in human HT-29 cells assessed as early apoptotic cells at 100 to 1000 nM after 24 hrs using annexin-V staining by flow cytometry relative to control; format: functional, cell-based; how it was run: as §3
[12] = system: HT-29; experiment: Induction of ROS generation in human HT-29 cells assessed as increase in intracellular peroxide level at 500 nM after 1 hr using DCFDA staining by flow cytometry relative to control; format: functional; how it was run: as §4
[13] = system: HT-29; experiment: Induction of ROS generation in human HT-29 cells assessed as increase in intracellular superoxide anion level at 500 nM after 1 hr using DHE staining by flow cytometry relative to control; format: functional; how it was run: as §5
[14] = system: HT-29; experiment: Cell cycle arrest in human HT-29 cells assessed as accumulation at G2/M phase at 1 to 2 times IC50 after 24 hrs using propidium iodide by flow cytometry; format: functional, cell-based; conditions: in the assay text read “G0/G1 phase” for “G2/M phase”; how it was run: as §6
[15] = system: HT-29; experiment: Cytotoxicity against human HT-29 cells assessed as reduction in PCNA expression after 24 hrs by ELISA; format: functional, cell-based; how it was run: as §2
[16] = system: HT-29; experiment: Cytotoxicity against human HT-29 cells assessed as reduction in PCNA expression at 10 nM after 24 hrs by ELISA relative to vehicle treated control; format: functional; parameters: scale not given: the % may be the effect or the level left; how it was run: as §2
[17] = system: HT-29; experiment: Cytotoxicity against human HT-29 cells assessed as reduction in PCNA expression at 25 nM after 24 hrs by ELISA relative to vehicle treated control; format: functional; parameters: scale not given: the % may be the effect or the level left; how it was run: as §2
[18] = system: HT-29; experiment: Cytotoxicity against human HT-29 cells assessed as reduction in PCNA expression at 50 nM after 24 hrs by ELISA relative to vehicle treated control; format: functional; parameters: scale not given: the % may be the effect or the level left; how it was run: as §2
[19] = system: HT-29; experiment: Cytotoxicity against human HT-29 cells assessed as reduction in PCNA expression at 100 nM after 24 hrs by ELISA relative to vehicle treated control; format: functional; parameters: scale not given: the % may be the effect or the level left; how it was run: as §2
[20] = system: HT-29; experiment: Induction of apoptosis in human HT-29 cells assessed as early apoptotic cells at 10 nM after 24 hrs using annexin-V staining by flow cytometry relative to control; format: functional; how it was run: as §3
[21] = system: HT-29; experiment: Induction of apoptosis in human HT-29 cells assessed as early apoptotic cells at 25 nM after 24 hrs using annexin-V staining by flow cytometry relative to control; format: functional; how it was run: as §3
[22] = system: HT-29; experiment: Induction of apoptosis in human HT-29 cells assessed as early apoptotic cells at 50 nM after 24 hrs using annexin-V staining by flow cytometry relative to control; format: functional; how it was run: as §3
[23] = system: HT-29; experiment: Induction of apoptosis in human HT-29 cells assessed as early apoptotic cells at 100 nM after 24 hrs using annexin-V staining by flow cytometry relative to control; format: functional; how it was run: as §3
[24] = system: HT-29; experiment: Cell cycle arrest in human HT-29 cells assessed as accumulation at G0/G1 phase at 50 nM after 24 hrs using propidium iodide by flow cytometry (reference value: 39.6%); format: functional; how it was run: as §6
[25] = system: HT-29; experiment: Cell cycle arrest in human HT-29 cells assessed as accumulation at G0/G1 phase at 100 nM after 24 hrs using propidium iodide by flow cytometry (reference value: 39.6%); format: functional; how it was run: as §6
[26] = system: HT-29; experiment: Cell cycle arrest in human HT-29 cells assessed as reduction in S phase at 50 nM after 24 hrs using propidium iodide by flow cytometry (reference value: 31.9%); format: functional; parameters: scale not given: the % may be the effect or the level left; how it was run: as §6
[27] = system: HT-29; experiment: Cell cycle arrest in human HT-29 cells assessed as reduction in S phase at 100 nM after 24 hrs using propidium iodide by flow cytometry (reference value: 31.9%); format: functional; parameters: scale not given: the % may be the effect or the level left; how it was run: as §6
[28] = system: HT-29; experiment: Cell cycle arrest in human HT-29 cells assessed as reduction in G2/M phase at 50 nM after 24 hrs using propidium iodide by flow cytometry (reference value: 28.5%); format: functional; parameters: scale not given: the % may be the effect or the level left; how it was run: as §6
[29] = system: HT-29; experiment: Cell cycle arrest in human HT-29 cells assessed as reduction in G2/M phase at 100 nM after 24 hrs using propidium iodide by flow cytometry (reference value: 28.5%); format: functional; parameters: scale not given: the % may be the effect or the level left; how it was run: as §6
[30] = system: HT-29; experiment: Induction of ROS generation in human HT-29 cells assessed as increase in intracellular peroxide level at 50 nM after 1 hr using DCFDA staining by flow cytometry relative to control; format: functional; how it was run: as §4
[31] = system: HT-29; experiment: Induction of ROS generation in human HT-29 cells assessed as increase in intracellular superoxide anion level at 50 nM after 1 hr using DHE staining by flow cytometry relative to control

COc1ccc(C(=O)Oc2ccc(-c3cc(=S)ss3)cc2)cc1OC(=O)CCCO[N+](=O)[O-]
IC50 [1]: 0.43 µM
IC50 [2]: 0.33 µM

O=C(CCCO[N+](=O)[O-])Oc1ccc(Cl)cc1C(=O)Oc1ccc(-c2cc(=S)ss2)cc1
IC50 [1]: 0.4 µM
IC50 [2]: 0.17 µM

COc1ccc(OC(=O)CCCO[N+](=O)[O-])c(C(=O)Oc2ccc(-c3cc(=S)ss3)cc2)c1
IC50 [1]: 0.2 µM
IC50 [2]: 0.38 µM

CC(=O)Oc1ccccc1C(=O)O [ASPIRIN]
IC50 [1]: > 5000 µM
IC50 [2]: > 5000 µM

O=C(CCCO[N+](=O)[O-])Oc1ccc(C(=O)Oc2ccc(-c3cc(=S)ss3)cc2)cc1Cl
IC50 [1]: 0.06 µM
IC50 [2]: 0.33 µM

COc1cc(C(=O)Oc2ccc(-c3cc(=S)ss3)cc2)ccc1OC(=O)CCCO[N+](=O)[O-]
IC50 [1]: 0.13 µM
IC50 [2]: 0.22 µM

O=C(CCCO[N+](=O)[O-])Oc1cccc(C(=O)Oc2ccc(-c3cc(=S)ss3)cc2)c1
IC50 [1]: 0.22 µM
IC50 [2]: 0.11 µM
Activity [3]: Active
Activity [4]: Active
fold change (FC) [5]: 15
fold change (FC) [6]: 21
Activity [7]: Active
Activity [8]: Active
Activity [9]: Active

O=C(CCCO[N+](=O)[O-])Oc1ccc(C(=O)Oc2ccc(-c3cc(=S)ss3)cc2)cc1
IC50 [1]: 0.45 µM
IC50 [2]: 0.38 µM
Activity [10]: Active
Activity [11]: Active
fold change (FC) [12]: 11
fold change (FC) [13]: 10
Activity [7]: Active
Activity [8]: Active
Activity [14]: Active

O=C(CCCO[N+](=O)[O-])Oc1ccccc1C(=O)Oc1ccc(-c2cc(=S)ss2)cc1
IC50 [2]: 0.057 µM
Activity [15]: Dose-dependent effect
Activity [16]: 80%
Activity [17]: 65%
Activity [18]: 48%
Activity [19]: 20%
Activity [20]: 15%
Activity [21]: 35%
Activity [22]: 65%
Activity [23]: 78%
Activity [24]: 53.6%
Activity [25]: 71.9%
Activity [26]: 26.1%
Activity [27]: 18.2%
Activity [28]: 20.3%
Activity [29]: 9.9%
fold change (FC) [30]: 16
fold change (FC) [31]: 18

O=C(CCCO[N+](=O)[O-])Oc1cccc(C(=O)Oc2ccc(-c3cc(=S)ss3)cc2)c1Cl
IC50 [1]: 0.21 µM
IC50 [2]: 0.14 µM
